# Measured values from ChEMBL document CHEMBL3098112, “Synthesis and evaluation of spiroisoxazoline oxindoles as anticancer agents” (Bioorg Med Chem, 2014).
# The source made the active and inactive calls. No cut-off for these calls is given here.
# Legend:
# HepG2 = test: Antiproliferative activity against human HepG2 cells after 24 hrs by MTS assay; format: functional; conditions: HepG2, 24 h
# In short: (§1)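 Cells plated (1×10^5 cells/mL) and treated about 24 h later with compounds in DMSO diluted in medium, 0.5 to 200 µM; viability read 24 h after treatment by MTS, absorbance 490 nm. GI50 from non-linear regression; mean ± SEM of three independent experiments. HCT116 and SW620 in McCoy's 5A, HepG2 in DMEM, all with 10% FBS, 37 °C, 5% CO2.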
# Plasma = test: Metabolic stability in human plasma up to 72 hrs by HPLC analysis; format: ADME, cell-free
# [1] = Half life in Sprague-Dawley rat liver microsomes by HPLC analysis in presence of NADPH-regenerating system; format: ADME
# In short: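 Male Sprague–Dawley pooled liver microsomes in potassium phosphate pH 7.4 with NADPH regenerating system, preincubated 5 min at 37 °C. Reaction started with 4 µL of 10^-3 M DMSO stock. Aliquots quenched in acetonitrile, centrifuged, and supernatant analysed by RP-18 HPLC at 260 nm for half-life.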
# HCT-116 [2] = test: Antiproliferative activity against human HCT116 cells expressing p53 after 24 hrs by MTS assay; format: functional; conditions: HCT-116, 24 h; in short: as §1
# SW-620 = test: Antiproliferative activity against human SW620 cells expressing p53 mutant after 24 hrs by MTS assay; format: functional; conditions: SW-620, 24 h; in short: as §1
# HCT-116 [3] = test: Antiproliferative activity against p53-deficient human HCT116 cells after 24 hrs by MTS assay; format: functional; conditions: HCT-116, 24 h; in short: as §1
# HCT-116 [4] = test: Induction of apoptosis in p53-deficient human HCT116 cells assessed as increase in PARP cleavage after 24 hrs by Western blotting analysis; format: functional, cell-based; conditions: in the assay text read “p53 wild-type” for “p53-deficient”
# [5] = target: T1, Tumour suppressor p53/oncoprotein Mdm2 (Homo sapiens) (UniProt P04637+Q00987); test: Inhibition of p53-MDM2 (unknown origin) interaction expressed in p53-deficient human HCT116 cells at 25 to 50 uM after 24 hrs by BiFC-based FACS flow cytometric analysis; format: cell-based; conditions: HCT-116
# T1 sequence (P04637 whole entry, looked up): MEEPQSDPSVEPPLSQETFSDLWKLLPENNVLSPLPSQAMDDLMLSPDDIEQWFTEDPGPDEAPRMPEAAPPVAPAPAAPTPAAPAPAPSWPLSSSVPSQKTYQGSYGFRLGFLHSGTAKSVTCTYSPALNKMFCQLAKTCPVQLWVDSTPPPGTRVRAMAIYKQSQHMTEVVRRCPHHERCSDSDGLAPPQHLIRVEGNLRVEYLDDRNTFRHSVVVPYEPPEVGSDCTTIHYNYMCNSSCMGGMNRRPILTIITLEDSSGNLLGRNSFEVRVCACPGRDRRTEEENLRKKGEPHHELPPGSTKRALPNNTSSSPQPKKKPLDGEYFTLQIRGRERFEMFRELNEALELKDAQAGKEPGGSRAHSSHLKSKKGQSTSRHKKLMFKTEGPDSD
# T1 sequence (Q00987 whole entry, looked up): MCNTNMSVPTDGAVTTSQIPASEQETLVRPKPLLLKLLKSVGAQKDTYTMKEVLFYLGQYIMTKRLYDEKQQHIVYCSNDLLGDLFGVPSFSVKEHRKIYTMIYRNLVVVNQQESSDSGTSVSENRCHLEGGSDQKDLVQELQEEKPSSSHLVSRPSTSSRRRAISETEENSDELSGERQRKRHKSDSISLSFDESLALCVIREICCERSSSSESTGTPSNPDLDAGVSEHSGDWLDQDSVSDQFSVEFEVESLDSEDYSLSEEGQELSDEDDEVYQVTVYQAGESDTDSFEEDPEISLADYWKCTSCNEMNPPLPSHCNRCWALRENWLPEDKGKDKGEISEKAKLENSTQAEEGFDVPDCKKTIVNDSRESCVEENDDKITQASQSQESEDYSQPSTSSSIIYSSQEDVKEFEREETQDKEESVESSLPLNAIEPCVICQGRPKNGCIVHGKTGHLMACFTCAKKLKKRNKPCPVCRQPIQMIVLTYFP
# In short: (§2)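 HCT116 p53-/- cells co-transfected with V1-p53/MDM2-V2 BiFC plasmids (1 µg each, Lipofectamine 2000). Medium replaced 4–6 h post-transfection and compounds in DMSO added. Cells harvested at 24 h with accutase, resuspended in PBS, and complementation fluorescence measured by flow cytometry; n = 3.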
# HCT-116 [6] = test: Induction of apoptosis in p53-deficient human HCT116 cells assessed as caspase 3 activation after 24 hrs by Western blotting analysis; format: functional, cell-based; conditions: in the assay text read “p53 wild-type” for “p53-deficient”
# In short: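 HCT116 p53-/- cells seeded at 3×10^5 cells/mL and exposed to vehicle or compound at 25 and 50 µM for 24 h. Whole-cell extracts (60–80 µg) run on 8% and 14% SDS-PAGE and immunoblotted for caspase-3 or PARP-1/2. Bands quantified by densitometry and normalized to β-actin; three independent experiments.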
# [7] = Chemical stability in phosphate buffer at pH 7.4 up to 72 hrs by HPLC analysis; format: physicochemical; conditions: pH 7.4, 72 h
# In short: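 12.5 µL of 10^-2 M DMSO stock added to 2.5 mL potassium phosphate buffer (pH 7.4, 0.5 M) at 37 °C; aliquots taken at intervals into acetonitrile and analysed by RP-18 HPLC (acetonitrile/water 70:30, 1 mL/min, UV 260 nm, 25 °C) over 72 h.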
# [8] = target: T1, Tumour suppressor p53/oncoprotein Mdm2 (Homo sapiens); test: Inhibition of p53-MDM2 (unknown origin) interaction expressed in p53-deficient human HCT116 cells at 10 to 50 uM after 24 hrs by BiFC-based FACS flow cytometric analysis; format: cell-based; conditions: HCT-116; in short: as §2
SMILES,GI50 (HepG2) [µM],GI50 (HCT-116 [2]) [µM],GI50 (SW-620) [µM],GI50 (HCT-116 [3]) [µM],further results
O=C1Nc2ccc([N+](=O)[O-])cc2[C@]12ON=C(c1ccccc1)[C@H]2c1ccccc1 (relative stereo),83.6,–,–,–,–
COc1ccc([C@@H]2C(c3ccccc3)=NO[C@@]23C(=O)Nc2ccccc23)cc1 (relative stereo),> 100,–,–,–,–
COc1ccc(C2=NO[C@@]3(C(=O)Nc4c(Cl)cccc43)[C@@H]2c2ccccc2)cc1 (relative stereo),55.8,–,–,–,–
COc1ccc(C2=NO[C@@]3(C(=O)Nc4ccc([N+](=O)[O-])cc43)[C@@H]2c2ccccc2)cc1 (relative stereo),53.1,–,–,–,–
COc1ccc(C2=NO[C@@]3(C(=O)Nc4cc(Cl)ccc43)[C@@H]2c2ccccc2)cc1 (relative stereo),38.1,34.7,53.2,40.1,Stability (Plasma): Stable; half-life [1]: 3.15 h; Activity (HCT-116 [4]): Dose-dependent effect; inhibition [5]: Active; Activity (HCT-116 [6]): Dose-dependent effect; Stability [7]: Stable
O=C1Nc2ccccc2[C@]12ON=C(c1ccccc1)[C@H]2c1ccccc1 (relative stereo),> 100,–,–,–,–
COc1ccc(C2=NO[C@@]3(C(=O)Nc4ccccc43)[C@@H]2c2ccccc2)cc1 (relative stereo),77.8,–,–,–,–
O=C1Nc2ccccc2[C@]12ON=C(c1ccc([N+](=O)[O-])cc1)[C@H]2c1ccccc1 (relative stereo),52.1,–,–,–,–
O=C1Nc2cc(Cl)ccc2[C@]12ON=C(c1ccccc1)[C@H]2c1ccccc1 (relative stereo),37.1,39.8,48.9,48.2,inhibition [8]: Active
Cc1ccc(C2=NO[C@@]3(C(=O)Nc4cc(Cl)ccc43)[C@@H]2c2ccccc2)cc1 (relative stereo),29.1,26.6,31.6,30.6,Activity (HCT-116 [4]): Dose-dependent effect; inhibition [5]: Active; Activity (HCT-116 [6]): Dose-dependent effect
COc1ccc(C2=NO[C@@]3(C(=O)Nc4ccccc43)[C@@H]2c2ccc(OC)cc2)cc1 (relative stereo),> 100,–,–,–,–
COc1ccc(C2=NO[C@@]3(C(=O)Nc4cc(Br)ccc43)[C@@H]2c2ccccc2)cc1 (relative stereo),31.7,33.4,40.4,39,Stability (Plasma): Stable; half-life [1]: 3.62 h; Stability [7]: Stable
COc1ccccc1C1=NO[C@@]2(C(=O)Nc3cc(Cl)ccc32)[C@@H]1c1ccccc1 (relative stereo),35.7,30.5,36.7,35.6,–
COc1ccc(C2=N[C@@H](c3ccc(Cl)cc3)[C@@H](c3ccc(Cl)cc3)N2C(=O)N2CCNC(=O)C2)c(OC(C)C)c1 [NUTLIN-3],51.3,–,–,52.3,–
COc1ccc([C@@H]2C(c3ccccc3)=NO[C@@]23C(=O)N(C)c2ccccc23)cc1 (relative stereo),> 100,–,–,–,–
O=C1Nc2cc(Br)ccc2[C@]12ON=C(c1ccccc1)[C@H]2c1ccccc1 (relative stereo),32.8,35,39.6,40.6,–
COc1ccc(C2=NO[C@@]3(C(=O)Nc4cc(Cl)ccc43)[C@@H]2c2ccc(OC)cc2)cc1 (relative stereo),> 100,–,–,–,–
O=C1Nc2c(Cl)cccc2[C@]12ON=C(c1ccc([N+](=O)[O-])cc1)[C@H]2c1ccccc1 (relative stereo),55.5,–,–,–,–
O=C1Nc2cc(Cl)ccc2[C@]12ON=C(c1ccc([N+](=O)[O-])cc1)[C@H]2c1ccccc1 (relative stereo),33.8,32.4,33.5,39,–
